Many of the other results were omitted from the sample, so hits are more common in it than they were.
L major viab: Leishmania major promastigote growth inhibition, primary screen. 9% of 200,000 active. AID 1063, 2008. inhibition, % at 10 µM. Leishmania major promastigotes, resazurin fluorescence viability; in the data active = inhibition above about 50%;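 note: promastigotes grown with compound for 44 hours at 28 °C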
DTT redox prof: compounds producing H2O2 with reducing agent – biochemical, NIH compound library profiling, artefact control for MLSCN library redox annotation, primary screen | DTT-dependent redox cycling H2O2, phenol red/HRP absorbance; 100% = 100 µM peroxide control, 0% = buffer | activation, % at 10 µM | 0.03% of 200,000 active;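 active = activation of at least 50% relative to the plate's high and low controls in the primary single-dose screen; inactive = activation below 50%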;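 note: compound incubated with DTT at 0.8 mM final as the reducing agent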
MPTP block: mitochondrial permeability transition pore inhibitors, primary screen, biochemical, isolated mouse mitochondria, absorbance | 1.4% of 360,000 active | Ca2+ swelling absorbance, 30 min | AID 602449, 2012 | inhibition, % at 10 µM;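 active = inhibition of 50% or more, scaled per plate between neutral and stimulator controls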;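 note: 0% = DMSO wells given calcium and 100% = 1 mM EGTA wells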
Lipid droplet: inhibitors of hepatocyte lipid droplet formation, primary screen, imaging, high-throughput imaging, BODIPY stain; AML12 mouse hepatocytes, oleate lipid droplets; inhibition, % at 6.5 µM; 0.4% of 240,000 active;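 active = lipid droplet intensity inhibited by at least 50%, with more than 500 cells counted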
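System: AML12 hepatocytes (mouse). Probe or stimulus: oleic acid at 100 µM to induce lipid droplet formation. Times: overnight treatment with compound plus oleate. Detection: Image-based BODIPY and DAPI two-channel analysis. Evaluation: percent inhibition of filter-corrected integrated lipid droplet intensity per well.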
T cruzi inh: inhibitors of intracellular T. cruzi growth, primary screen, luminescence, NIH3T3 host cells; 1.4% of 300,000 active; inhibition, % (test concentration not listed); T. cruzi beta-gal in NIH3T3, 90 h; AID 1885, 2009;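 active = mean inhibition across valid replicates above about 55%, limit read from the data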;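 note: signal also drops with host cell toxicity which is not excluded here; 0% = plate median of DMSO wells and 100% = zero luminescence signal; higher percent means less beta-gal luminescence so fewer parasites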
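Incubation – ≥90 h infection period, 3 h prior cell attachment · System – NIH/3T3 fibroblasts plus reporter T. cruzi · Doses – compound pinned at 50 nL/well, DMSO · Read-out basis – percent inhibition of parasite-derived β-gal signal · Signal – luminescent β-galactosidase signal after 60 min lysis · Also added – 5000 T. cruzi trypomastigotes/well · Medium – Low-serum DMEM with 2% FBS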
Starred values were filed as active, the others as inactive; · = no result given; ! = not active in a repeat.

SMILES	L major viab	DTT redox prof	MPTP block	Lipid droplet	T cruzi inh
O=C(NC(=S)Nc1cccc(Cl)c1N1CCCCC1)c1ccc2c(c1)OCCO2	96.9*	0.3	5.5	-35.2	35.1
CN1CCN(S(=O)(=O)c2ccc(Sc3nc4ccccc4[nH]3)c3nsnc23)CC1	99.7*	-1.6	0.3	-10.8	-3.2
COc1cc(Nc2nc(-c3ccccc3)c3cc(C)ccc3n2)cc(OC)c1OC	60.6*	-0.8	2.1	·	26.4
Cc1nc(/N=C(\N)NC(=O)N2c3ccccc3Sc3ccccc32)nc2ccccc12	97.1*	1.6	1.6	5.0	24.7
O=C(N/N=C/C1CC=CCC1)c1cc(-c2cccnc2)nc2ccccc12 (centres undefined)	-9.4	0.1	2.0	41.0	3.6
CC(C)(C)c1ccc(/C=N/n2cnnc2)cc1	44.1	-2.5	-0.2	-1.3	18.1
CC(=O)C1=C(O)C(=O)N(c2cccc(Br)c2)C1c1ccccc1Cl (centres undefined)	·	·	1.2	·	-3.8
Clc1ccc2ccc3cccnc3c2n1	·	·	0.1	7.4	-14.5
CCOc1cc(C)nc(NCc2ccccc2)n1	64.7*	0.0	-0.8	9.2	2.1
COc1cccc(OC)c1OCCN1CCN(C(c2ccccc2)c2ccccc2)CC1	·	·	0.3	-13.5	13.7
COc1ccc(-c2nc(CN(CC3CCC(=O)N3)C(C)C)c(C)o2)c(C)c1C (centres undefined)	79.2*	-0.8	-2.5	2.8	7.2
Cc1ccc(SCC(=O)Nc2cccc(C(=O)NC(C)(C)C)c2)cc1	95.1*	-5.1	3.1	·	10.7
Cc1cc([N+](=O)[O-])nn1Cc1ccc(C(=O)N/N=C/c2ccc(O)cc2O)cc1	95.3*	-0.1	2.8	5.0	-7.3
CCCNC(=S)NC1CC2CCC(C1)N2Cc1ccccc1 (centres undefined)	66.0*	-8.3	-0.6	·	-23.0
COc1ncnc2c1ncn2CCCNCCCN1CCCC1=O	·	·	-0.9	·	·
C/C(=N\Nc1ccc(C(F)(F)F)cn1)c1ccc(S(=O)(=O)NCc2ccco2)cc1	75.0*	-0.7	0.5	26.2	32.9
O=C(CN1CCC(C(O)(c2ccccc2)c2ccccc2)CC1)Nc1cc(Cl)ccc1Cl	32.5	-3.4	2.8	·	54.8*
COc1ccc(Cc2noc(CN3CCCN(C4Cc5ccccc5C4)CC3)n2)cc1OC	20.2	-1.0	-1.0	-1.6	60.0*
C=CCC(c1ccccc1F)N(CCN1CCOCC1)C(=O)Nc1cccc(Cl)c1 (centres undefined)	93.2*	0.0	30.9	-32.8	19.0
Cc1ccc(S(=O)(=O)Nc2csc(C)c2C(=O)O)cc1	·	·	·	13.9	-4.4
Cc1ccc(S(=O)(=O)N2CCN(CC(=O)N(CC(C)C)c3c(N)n(CC(C)C)c(=O)[nH]c3=O)CC2)c(C)c1	-6.5	-0.5	1.6	0.5	-8.7
CCCCOc1ccc(C(O)(CCC)CCN2CCOCC2)cc1 (centres undefined)	2.7	0.9	7.0	2.3	-12.9
CN1C(=O)[C@H]2[C@@H](c3ccccc3)N[C@]3(CCCN(Cc4ccc(F)cc4)C3=O)[C@H]2C1=O	·	·	0.7	·	·
COc1cc(NC(=O)CNC(=O)Cn2c(C)cc3ccccc3c2=O)cc(OC)c1OC	·	·	-1.6	-11.3	-11.9
Nc1c(C(=O)c2ccccc2)sc(Nc2ccccc2)c1S(=O)(=O)c1ccccc1	94.8*	0.8	2.2	-17.0	55.5*
SMILES	L major viab	DTT redox prof	MPTP block	Lipid droplet	T cruzi inh
Cc1cccc(C)c1NC(=S)NC(C)CCc1ccccc1 (centres undefined)	60.5*	0.1	-17.1	-33.8	1.7
O=C(CCCN1C(=O)/C(=C/c2ccccc2)SC1=S)Nc1cccc(O)c1	65.4*	-1.1	9.5	-22.6	23.7
CCC1Sc2ccc(S(=O)(=O)CCC(=O)Nc3cccc(Br)c3)cc2NC1=O (centres undefined)	·	·	-0.2	-6.2	-0.9
CN(C)c1nc(N/N=C\c2ccc(Cl)c([N+](=O)[O-])c2)nc(Nc2ccc(F)cc2)n1	97.4*	0.8	6.1	·	38.8
CCN1CCN(C(=O)c2ccc(COc3cccc(Cl)c3)o2)CC1	·	·	-1.9	-12.3	28.4
C=C(C)c1cccc(C(C)(C)NC(=O)Nc2ccc(OC)cc2)c1	16.5	0.5	6.9	1.3	-6.6
Oc1cccc(Nc2c3ccccc3nc3ccccc23)c1	·	·	3.2	-31.9	70.5*
COCCCNC(=O)c1cccn2c(=O)c3cc4ccccc4cc3nc12	89.6*	-3.7	-2.3	·	·
CCOC(=O)c1ccc(N=c2sc(C(=O)OC)cc(=O)n2CCCN2CCOCC2)cc1	99.7*	-0.8	0.7	5.8	19.9
COc1cc(/C=C/C(=O)O)cc(S(=O)(=O)NC2CC2)c1OC	-8.2	-0.3	-1.8	16.4	-14.3
CCc1cc2c(COC(=O)c3c(C)noc3C)cc(=O)oc2cc1O	85.5*	-3.0	13.7	3.1	14.6
CC1(C)C(Cl)C(=O)C(C(=O)c2ccccc2)C(=O)C1Cl (centres undefined)	·	·	-1.9	0.5	-1.8
NS(=O)(=O)c1ccc(CNC(=O)c2csc3c2CCCC3)cc1	1.7	-0.8	-1.9	-6.9	-4.8
COc1ccc(OCCOCCN2CCc3ccccc3C2)cc1	92.7*	-0.1	-0.8	·	58.0*
Cc1ccc(-c2nc(NCc3cccnc3)c3ccccc3n2)cc1	82.7*	-0.2	20.7	-7.7	39.9
N#CC(OC(=O)c1ccccc1)c1cccc([N+](=O)[O-])c1 (centres undefined)	·	·	-0.1	·	·
CCCCC(CCc1ccccn1)C(=O)c1ccccc1 (centres undefined)	·	·	-0.5	·	·
CN(c1ccccc1)c1ccc(/C=C/[N+](=O)[O-])cc1	100.3*	0.0	-0.6	-4.2	33.4
Cc1nn(-c2ccccc2)c(Cl)c1/C=C(\C#N)C(=O)NC(C)C	99.9*	-0.6	0.0	8.6	1.0
CN(C)CCCNC(=O)OC1CC2CC1[C@H]1CCCCN1C2=O (some centres undefined)	·	·	-1.7	·	·
CN1CCc2c(sc3c2C(=O)NC(c2cn(Cc4ccccc4)c4ccccc24)N3)C1 (centres undefined)	100.4*	2.4	2.0	-50.1	20.5
O=C(CCc1ccc(S(=O)(=O)NCc2ccccc2)cc1)N1CCN(Cc2ccc3c(c2)OCO3)CC1	24.1	0.2	0.6	·	58.7*
COc1ccc(C(O)c2nc(-c3cnn(C)c3)cs2)cc1 (centres undefined)	·	·	-1.1	·	·
C/C(N)=C(/C#N)C(=O)CSc1nnc(Nc2ccccc2C)s1	0.2	2.8	-1.8	·	9.6

Screens from PubChem BioAssay.
